According to ChEMBL document CHEMBL3407439, “A facile and novel synthesis of N(2)-, C(6)-substituted pyrazolo[3,4-d]pyrimidine-4 carboxylate derivatives as adenosine receptor antagonists” (Eur J Med Chem, 2015):
pKi: −log10 of the molar value.

Columns and labels:
Adenosine receptor A1 = target: T1, Adenosine receptor A1 (Homo sapiens, UniProt P30542); assay: Displacement of [3H]CCPA from human adenosine A1 receptor expressed in CHO cells by Top Count analysis; assay type: cell-based
T1 sequence (P30542 whole entry): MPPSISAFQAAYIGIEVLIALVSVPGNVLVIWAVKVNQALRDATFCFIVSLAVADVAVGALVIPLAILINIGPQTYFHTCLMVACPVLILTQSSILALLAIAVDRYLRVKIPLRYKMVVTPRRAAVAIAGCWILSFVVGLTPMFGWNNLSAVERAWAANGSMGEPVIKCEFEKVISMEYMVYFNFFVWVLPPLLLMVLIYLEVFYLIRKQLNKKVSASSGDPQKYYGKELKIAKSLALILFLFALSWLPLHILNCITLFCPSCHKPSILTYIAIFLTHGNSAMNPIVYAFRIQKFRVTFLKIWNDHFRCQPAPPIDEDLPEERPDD
How it was run: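 Tritiated-radioligand competition binding at hA1 receptor, 3 h at room temperature; nonspecific binding with 1 mM theophylline. Separation by GF/B glass-fibre filtration, filter radioactivity counted by scintillation (57% efficiency). Ki from competition curves by nonlinear curve fitting.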

Adenosine receptor A2a = Adenosine receptor A2a (Homo sapiens, UniProt P29274); assay: Displacement of [3H]NECA from human adenosine A2A receptor expressed in CHO cells by Top Count analysis; assay type: cell-based
Adenosine receptor A2b = target: T2, Adenosine receptor A2b (Homo sapiens, UniProt P29275); assay: Antagonist activity at human adenosine A2B receptor expressed in CHO cells assessed as inhibition of NECA-induced adenylyl cyclase activity; assay type: functional, cell-based
T2 sequence (P29275 whole entry): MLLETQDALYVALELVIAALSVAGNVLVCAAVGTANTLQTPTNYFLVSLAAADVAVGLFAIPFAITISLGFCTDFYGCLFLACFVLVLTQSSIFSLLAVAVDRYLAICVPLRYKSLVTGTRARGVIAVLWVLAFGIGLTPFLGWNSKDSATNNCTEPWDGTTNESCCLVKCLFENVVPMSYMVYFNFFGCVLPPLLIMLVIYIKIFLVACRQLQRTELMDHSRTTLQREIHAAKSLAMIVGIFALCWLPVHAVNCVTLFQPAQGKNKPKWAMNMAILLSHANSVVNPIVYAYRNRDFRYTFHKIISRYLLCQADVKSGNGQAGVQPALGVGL
How it was run: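 Membranes from CHO cells transfected with hA2B receptor incubated 20 min with 100 nM NECA, 150,000 cpm [α-32P]ATP and varying antagonist concentrations, in mixture lacking EGTA and NaCl. Ki derived from concentration-dependent inhibition of NECA-stimulated adenylyl cyclase activity; n = 3–6.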

Adenosine receptor A3 = target: T3, Adenosine receptor A3 (Homo sapiens, UniProt P0DMS8); assay: Displacement of [3H]HEMADO from human adenosine A3 receptor expressed in CHO cells by Top Count analysis; assay type: cell-based
T3 sequence (P0DMS8 whole entry): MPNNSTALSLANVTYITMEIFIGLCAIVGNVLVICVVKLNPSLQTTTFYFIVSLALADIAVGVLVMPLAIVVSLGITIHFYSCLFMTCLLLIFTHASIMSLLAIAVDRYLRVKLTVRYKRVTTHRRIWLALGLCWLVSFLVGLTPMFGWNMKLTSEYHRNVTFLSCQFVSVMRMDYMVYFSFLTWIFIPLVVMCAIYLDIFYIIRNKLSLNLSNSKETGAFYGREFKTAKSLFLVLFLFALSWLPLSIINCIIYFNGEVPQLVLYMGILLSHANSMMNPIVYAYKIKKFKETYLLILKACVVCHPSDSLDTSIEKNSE
How it was run: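 Competition against [3H]HEMADO binding at hA3 receptor in CHO cells, 3 h at room temperature; nonspecific binding defined with 100 µM R-PIA.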

[1] = target: Adenosine receptors; A1 & A3 (Homo sapiens) (UniProt P30542+P0DMS8); assay: Selectivity ratio of Ki for human adenosine A1 receptor to Ki for human adenosine A3 receptor
Homo sapiens = species on record: Homo sapiens; assay: Selectivity ratio of Ki for human adenosine A2A receptor to Ki for human adenosine A3 receptor

Chain of Adenosine receptor A2a (P29274 whole entry): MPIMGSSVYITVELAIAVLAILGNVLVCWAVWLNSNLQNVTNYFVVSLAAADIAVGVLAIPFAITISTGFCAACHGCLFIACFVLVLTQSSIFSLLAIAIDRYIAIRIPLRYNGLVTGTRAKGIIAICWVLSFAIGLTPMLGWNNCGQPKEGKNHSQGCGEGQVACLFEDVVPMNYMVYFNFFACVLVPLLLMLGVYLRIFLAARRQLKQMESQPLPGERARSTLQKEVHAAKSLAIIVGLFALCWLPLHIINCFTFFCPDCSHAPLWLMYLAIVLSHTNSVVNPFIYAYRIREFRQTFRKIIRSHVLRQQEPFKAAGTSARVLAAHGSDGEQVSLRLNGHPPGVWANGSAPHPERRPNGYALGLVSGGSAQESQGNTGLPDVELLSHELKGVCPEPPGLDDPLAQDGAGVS

pKi (Adenosine receptor A1)	pKi (Adenosine receptor A2a)	pKi (Adenosine receptor A2b)	pKi (Adenosine receptor A3)	Ratio Ki [1]	Ratio Ki (Homo sapiens)	Compound
5.57	5.24	< 4.70	5.37	0.62	1.3	CCOC(=O)c1nc(NC(=O)Cc2ccccc2)nc2nn(CC(C)(C)C)cc12
5.30	5.21	< 4.70	5.17	0.73	0.8	CCOC(=O)c1nc(NC(=O)c2ccc(F)cc2)nc2nn(CCc3ccccc3)cc12
< 4.00	< 4.00	< 4.70	< 4.00			CCOC(=O)c1nc(NC(=O)c2ccc(C(F)(F)F)cc2)nc2nn(C)cc12
4.99	5.52	< 4.70	< 4.00			Cn1cc2c(C(N)=O)nc(N)nc2n1
5.37	5.48	< 5.00	5.07	0.5	0.4	CCOC(=O)c1nc(NC(=O)c2ccccc2)nc2nn(C(C)C)cc12
5.46	5.32	4.22	4.74	0.19	0.26	CCOC(=O)c1nc(N)nc2nn(CCc3ccccc3)cc12
5.59	5.38	< 4.70	5.44	0.72	1.2	CCOC(=O)c1nc(NC(=O)c2ccc(Br)cc2)nc2nn(CCc3ccccc3)cc12
5.60	5.12	< 4.70	5.24	0.5	1.3	CCOC(=O)c1nc(NC(=O)c2ccc(C(F)(F)F)cc2)nc2nn(CCc3ccccc3)cc12
5.09	5.04	< 4.70	< 4.00			CC(C)n1cc2c(C(N)=O)nc(N)nc2n1
< 4.00	< 4.00	< 4.70	< 4.00			CCOC(=O)c1nc(NC(=O)c2ccc(C(F)(F)F)cc2)nc2nn(C(C)C)cc12
< 4.00	< 4.00	< 4.70	< 4.00			CCOC(=O)c1nc(N(C(=O)c2ccc(F)c(F)c2)C(=O)c2ccc(F)c(F)c2)nc2nn(C)cc12
5.29	5.43	< 5.00	4.91	0.41	0.3	CCOC(=O)c1nc(NC(=O)c2ccccc2)nc2nn(CCc3ccccc3)cc12
< 4.00	< 4.00	< 4.70	< 4.00			CCOC(=O)c1nc(N(C(=O)c2ccccc2)C(=O)c2ccccc2)nc2nn(C)cc12
< 4.00	< 4.00	< 4.70	5.54	> 34	> 34	CCOC(=O)c1nc(N(C(=O)c2ccc(Br)cc2)C(=O)c2ccc(Br)cc2)nc2nn(C)cc12
5.40	5.30	< 4.82	4.98	0.38	0.48	CCOC(=O)c1nc(N)nc2nn(CC(C)(C)C)cc12
< 4.00	4.93	< 4.70	4.00	> 1	0.12	CCOC(=O)c1nc(NC(=O)c2ccc(C)cc2)nc2nn(C)cc12

pKi (Adenosine receptor A1)	pKi (Adenosine receptor A2a)	pKi (Adenosine receptor A2b)	pKi (Adenosine receptor A3)	Ratio Ki [1]	Ratio Ki (Homo sapiens)	Compound
< 4.00	4.94	< 4.70	< 4.00		< 0.14	CCOC(=O)c1nc(NC(=O)c2ccc(F)cc2)nc2nn(C)cc12
< 4.00	5.22	< 4.70	5.52	> 33	2	CCOC(=O)c1nc(NC(=O)c2ccc(C)cc2)nc2nn(CCc3ccccc3)cc12
< 4.00	< 4.00	< 4.70	< 4.00			CCOC(=O)c1nc(N(C(=O)c2ccccc2)C(=O)c2ccccc2)nc2nn(CCc3ccccc3)cc12
6.05	5.59	< 5.00	4.85	0.06	0.18	CCOC(=O)c1nc(N)nc2nn(C(C)C)cc12
5.55	5.55	< 4.70	5.24	0.5	0.5	CCOC(=O)c1nc(NC(=O)c2ccc(F)cc2)nc2nn(C(C)C)cc12
4.75	< 4.00	< 4.70	5.27	3.2	> 18.5	CCOC(=O)c1nc(N(C(=O)c2ccccc2)C(=O)c2ccccc2)nc2nn(C(C)C)cc12
5.06	5.70	< 4.70	6.05	9.7	2.2	CCOC(=O)c1nc(N)nc2nn(C)cc12
6.22	5.62	< 5.00	4.98	0.05	0.2	CCOC(=O)c1nc(NC(=O)Cc2ccccc2)nc2nn(CCc3ccccc3)cc12
< 4.05	< 4.10	< 4.70	4.71	> 4.6	> 4.1	CC(C)(C)Cn1cc2c(C(N)=O)nc(N)nc2n1
< 4.00	< 4.00	< 4.70	5.66	> 46	> 46	CCOC(=O)c1nc(NC(=O)c2ccc(Cl)c(Cl)c2)nc2nn(CCc3ccccc3)cc12
4.40	4.80	< 4.70	4.48	1.2	0.47	NC(=O)c1nc(N)nc2nn(CCc3ccccc3)cc12
4.85	4.79	< 4.70	< 4.00	< 0.14	< 0.16	CCOC(=O)c1nc(NC(=O)c2ccccc2)nc2nn(C)cc12
6.15	5.64	< 4.70	4.55	0.02	0.1	CCOC(=O)c1nc(NC(=O)c2ccc(C)cc2)nc2nn(C(C)C)cc12
6.22	5.06	< 5.00	4.88	0.04	0.66	CCOC(=O)c1nc(NC(=O)Cc2ccccc2)nc2nn(C(C)C)cc12
5.23	5.14	< 4.70	4.84	0.4	0.5	CCOC(=O)c1nc(NC(=O)Cc2ccccc2)nc2nn(C)cc12
5.57	5.24	< 4.70	5.37	0.62	1.3	CCOC(=O)c1nc(NC(=O)c2ccc(F)cc2)nc2nn(CC(C)(C)C)cc12
